Key:
[1] = Selectivity index, ratio of IC50 for mouse J774A1 cells to IC50 for Leishmania donovani MHOM/IN/OO/DEVI promastigote; assay type: toxicity, cell-based, J774.A1; conditions: read-out: Ratio IC50
J774.A1 = test: Cytotoxic activity against mouse J774A1 cells after 72 hrs by MTT assay; assay type: cell-based; conditions: J774.A1, 72 h
Method in brief: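 J774A.1 macrophages were grown in medium with 10% FCS, 2 mM L-glutamine, penicillin and streptomycin. Cells were seeded at 5 × 10⁴ cells/mL with a concentration range in duplicate (DMSO under 0.5% v/v final) and held 72 h at 37 °C, 6% CO₂. MTT was added at 0.5 mg/mL in RPMI 1640 for 2 h at 37 °C. Formazan was dissolved in DMSO and read at 570 nm. IC50 came from nonlinear regression, as the mean of three independent experiments.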

Leishmania donovani = test: Antileishmanial activity against Leishmania donovani MHOM/IN/00/DEVI promastigote after 72 hrs by MTT assay; assay type: functional, organism-based
Method in brief: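 Promastigotes were seeded at 10⁶ parasites/mL in medium containing penicillin and streptomycin, with a range of compound concentrations in duplicate (DMSO under 0.5% v/v final). After MTT addition, plates stood 6 h at 27 °C and were spun at 900 G for 10 min. The pellet was dissolved in DMSO and read at 570 nm. IC50 (50% loss of metabolic activity versus control) came from nonlinear dose-response regression.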

CC1(Cc2ccccc2)CC(S(=O)(=O)c2ccc(/C(N)=N\O)cc2)=C(c2ccc(C(F)(F)F)cc2)O1 (stereo unspecified)
selectivity ratio [1]: 1.4
IC50 (J774.A1): 11.9 µM
IC50 (Leishmania donovani): 8.46 µM

CC1(Cc2ccccc2)CC(S(=O)(=O)c2ccc(C(F)(F)F)cc2)=C(c2ccc(/C(N)=N/O)cc2)O1 (stereo unspecified)
selectivity ratio [1]: 3.87
IC50 (J774.A1): 30.5 µM
IC50 (Leishmania donovani): 7.89 µM

CC1(Cc2ccccc2)CC(S(=O)(=O)c2ccc(I)cc2)=C(c2ccc(/C(N)=N/O)cc2)O1 (stereo unspecified)
selectivity ratio [1]: 1.72
IC50 (J774.A1): 11.8 µM
IC50 (Leishmania donovani): 6.89 µM

CC1(Cc2ccccc2)CC(S(=O)(=O)c2ccc(/C(N)=N\O)cc2)=C(c2ccc(Cl)cc2)O1 (stereo unspecified)
selectivity ratio [1]: 0.71
IC50 (J774.A1): 7.05 µM
IC50 (Leishmania donovani): 9.87 µM

COc1ccc(S(=O)(=O)C2=C(c3ccc(/C(N)=N/O)cc3)OC(C)(Cc3ccccc3)C2)cc1 (stereo unspecified)
selectivity ratio [1]: 1.21
IC50 (J774.A1): 9.03 µM
IC50 (Leishmania donovani): 7.49 µM

COc1cccc2c1C(=O)c1c(O)c3c(c(O)c1C2=O)C[C@@](O)(C(=O)CO)C[C@@H]3O[C@H]1C[C@H](N)[C@H](O)[C@H](C)O1 [DOXORUBICIN]
IC50 (J774.A1): 0.02 µM

CC1(Cc2ccccc2)CC(S(=O)(=O)c2ccc(Cl)cc2)=C(c2ccc(/C(N)=N/O)cc2)O1 (stereo unspecified)
selectivity ratio [1]: 3.71
IC50 (J774.A1): 27.4 µM
IC50 (Leishmania donovani): 7.4 µM

CC1(Cc2ccccc2)CC(S(=O)(=O)c2ccc(Br)cc2)=C(c2ccc(/C(N)=N/O)cc2)O1 (stereo unspecified)
selectivity ratio [1]: 3.85
IC50 (J774.A1): 20.1 µM
IC50 (Leishmania donovani): 5.21 µM

CC1(Cc2ccccc2)CC(S(=O)(=O)c2ccc(/C(N)=N\O)cc2)=C(c2ccc(I)cc2)O1 (stereo unspecified)
selectivity ratio [1]: 1.22
IC50 (J774.A1): 8.08 µM
IC50 (Leishmania donovani): 6.63 µM

CC1(Cc2ccccc2)CC(S(=O)(=O)c2ccc(/C(N)=N\O)cc2)=C(c2ccc([N+](=O)[O-])cc2)O1 (stereo unspecified)
selectivity ratio [1]: 0.98
IC50 (J774.A1): 18.5 µM
IC50 (Leishmania donovani): 18.8 µM

N=C(N)c1ccc(OCCCCCOc2ccc(C(=N)N)cc2)cc1 [PENTAMIDINE]
selectivity ratio [1]: 0.16
IC50 (J774.A1): 1.03 µM
IC50 (Leishmania donovani): 6.29 µM

C[C@@H]1[C@H](O)[C@@H](C)/C=C/C=C/C=C/C=C/C=C/C=C/C=C/[C@H](O[C@@H]2O[C@H](C)[C@@H](O)[C@H](N)[C@@H]2O)C[C@@H]2O[C@](O)(C[C@@H](O)C[C@@H](O)[C@H](O)CC[C@@H](O)C[C@@H](O)CC(=O)O[C@H]1C)C[C@H](O)[C@H]2C(=O)O [AMPHOTERICIN B]
selectivity ratio [1]: 4.08
IC50 (J774.A1): 3.14 µM
IC50 (Leishmania donovani): 0.77 µM

CC1(Cc2ccccc2)CC(S(=O)(=O)c2ccc([N+](=O)[O-])cc2)=C(c2ccc(/C(N)=N/O)cc2)O1 (stereo unspecified)
selectivity ratio [1]: 2.61
IC50 (J774.A1): 50.6 µM
IC50 (Leishmania donovani): 19.4 µM

CC1(Cc2ccccc2)CC(S(=O)(=O)c2ccc(/C(N)=N\O)cc2)=C(c2ccc(Br)cc2)O1 (stereo unspecified)
selectivity ratio [1]: 1.09
IC50 (J774.A1): 9.78 µM
IC50 (Leishmania donovani): 8.95 µM

CC1(Cc2ccccc2)CC(S(=O)(=O)c2ccc(F)cc2)=C(c2ccc(/C(N)=N/O)cc2)O1 (stereo unspecified)
selectivity ratio [1]: 6.37
IC50 (J774.A1): 45.5 µM
IC50 (Leishmania donovani): 7.15 µM

CC1(Cc2ccccc2)CC(S(=O)(=O)c2ccc(/C(N)=N\O)cc2)=C(c2ccc(F)cc2)O1 (stereo unspecified)
selectivity ratio [1]: 1.18
IC50 (J774.A1): 36.2 µM
IC50 (Leishmania donovani): 30.7 µM

— ChEMBL document CHEMBL1795266, “Synthesis and evaluation of monoamidoxime derivatives: toward new antileishmanial compounds” (Eur J Med Chem, 2011)
